Experiments:
[1] = Cell adhesion measured using the inhibitory concentration against Human umbilical vein endothelial cell (HUVEC) activation, with Na51CrO4 as radioligand at 100 uM; format: functional
Method in brief: (§1)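 Confluent second-passage HUVEC monolayers were stimulated with TNF-α (200 U/mL) for 4 h with or without compound at 100 μM, then washed. Fresh human neutrophils labelled with Na⁵¹CrO₄ (5 × 10⁵) were added for 30 min at 37 °C. Non-adherent cells were aspirated and adherent cells lysed in NH₄OH; lysates were γ-counted. Results are % inhibition of TNF-stimulated adherence, triplicate. IC50 came from linear regression at 33.3–1.0 μM.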

[2] = The compound was tested for inhibitory activity against intercellular adhesion molecule (ICAM)-1 mediated cell adhesion in Human aortic endothelial cell culture, by using HAEC surface expression assay at 50 uM; format: functional
Method in brief: (§2)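 Confluent human aortic endothelial cells were incubated with TNF-α (250 U/mL) and compound (0.005% DMSO final) for 18 h. Cells were formalin-fixed and probed with anti-ICAM-1 mAb (2 h, 37 °C), then peroxidase anti-mouse IgG (1 h) and colour reagent (15 min). Read-out was OD414.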

[3] = The compound was tested for inhibitory activity against E-Selectin mediated cell adhesion in Human umbilical endothelial cell culture, by using HUVEC surface expression assay.; format: functional, cell-based
Method in brief: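 Confluent HUVECs were given compound 30 min before TNF-α (140 U/mL final), then incubated 4 h at 37 °C. Unstimulated background was subtracted and results given as % inhibition versus vehicle. IC50 came from linear regression; average of two assays, each in triplicate.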

[4] = The compound was tested for inhibitory activity against intercellular adhesion molecule (ICAM)-1 mediated cell adhesion in Human umbilical endothelial cell culture, by using HUVEC surface expression assay.; format: functional, cell-based
Method in brief: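 HUVECs were pretreated with compound for 30 min, then stimulated with TNF-α (140 U/mL final) for 4 h at 37 °C. Unstimulated background was subtracted and results given as % inhibition versus vehicle. IC50 came from linear regression; average of two triplicate assays.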

[5] = The compound was tested for inhibitory activity against vascular cell adhesion molecule (VCAM)-1 mediated cell adhesion in Human aortic endothelial cell culture, by using HAEC surface expression assay at 50 uM; format: functional
Method in brief: (§3)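 Human aortic endothelial cells at confluence were incubated with TNF-α (250 U/mL) and compound (0.005% DMSO final) for 18 h, then formalin-fixed. Cells were probed with anti-VCAM-1 mAb (2 h, 37 °C), then biotin anti-mouse IgG+IgM F(ab)₂ (1 h), then [¹²⁵I]streptavidin (15 min, 4 °C). NaOH digests were counted.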

[6] = The compound was tested for cell adhesion by measuring the inhibitory concentration against Human umbilical vein endothelial cell (HUVEC) activation, using Na51CrO4 as radioligand.; format: functional, cell-based
[7] = The compound was tested for cell adhesion by measuring the inhibitory concentration against Human umbilical vein endothelial cell (HUVEC) activation, using calcein-AM as radioligand at 100 uM; format: functional
[8] = cell adhesion assay; measuring the inhibitory concentration against Human umbilical vein endothelial cell (HUVEC) activation, using Na51CrO4 as radioligand at 100 uM; format: functional; details: in the assay text read “calcein-AM” for “Na51CrO4”
[9] = The compound was tested for cell adhesion by measuring the inhibitory concentration against Human umbilical vein endothelial cell (HUVEC) activation, using calcein-AM as radioligand at 33 uM; format: functional
[10] = The compound was tested for cell adhesion by measuring the inhibitory concentration against Human umbilical vein endothelial cell (HUVEC) activation, using Na51CrO4 as radioligand at 50 uM; format: functional
[11] = The compound was tested for cell adhesion by measuring the inhibitory concentration against Human umbilical vein endothelial cell (HUVEC) activation, using Na51CrO4 as radioligand at 100 uM; format: functional; method in brief: as §1
[12] = The compound was tested for cell adhesion by measuring the inhibitory concentration against Human umbilical vein endothelial cell (HUVEC) activation, using Na51CrO4 as radioligand at 100 micro M; format: functional; method in brief: as §1
[13] = Inhibitory activity against Human umbilical vein endothelial cell (HUVEC) activation, using Na51CrO4 as radioligand at 100 uM.; format: functional; method in brief: as §1
[14] = The compound was tested for inhibitory activity against vascular cell adhesion molecule (VCAM)-1 mediated cell adhesion in Human aortic endothelial cell culture, by using HAEC surface expression assay.; format: functional, cell-based; method in brief: as §3
[15] = The compound was tested for inhibitory activity against intercellular adhesion molecule (ICAM)-1 mediated cell adhesion in Human aortic endothelial cell culture, by using HAEC surface expression assay.; format: functional, cell-based; method in brief: as §2
Rattus norvegicus = test: Inhibitory activity against Mycobacterium-induced foot-pad edema(MFE); format: functional
[16] = The compound was tested for cell adhesion by measuring the inhibitory concentration against Human umbilical vein endothelial cell (HUVEC) activation, using calcein-AM radioligand at 100 uM; format: functional
[17] = Inhibitory activity against E-Selectin mediated cell adhesion in Human umbilical endothelial cell culture, by using HUVEC surface expression assay.; format: functional, cell-based
Method in brief: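 Confluent HUVECs were given compound 30 min before TNF-α (140 U/mL final), then incubated 4 h at 37 °C. Cells were formalin-fixed and surface E-selectin detected by cell ELISA (mouse anti-E-selectin 0.5 μg/mL, peroxidase anti-mouse IgG), with absorbance at 414 nm. Unstimulated background was subtracted and results given as % inhibition versus vehicle. IC50 came from linear regression; average of two assays, each in triplicate.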

[18] = Inhibitory activity against intercellular adhesion molecule (ICAM)-1 mediated cell adhesion in Human umbilical endothelial cell culture, by using HUVEC surface expression assay.; format: functional, cell-based
Method in brief: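 HUVECs were pretreated with compound for 30 min, then stimulated with TNF-α (140 U/mL final) for 4 h at 37 °C. After formalin fixation, surface ICAM-1 was measured by cell ELISA (mouse anti-ICAM-1 0.5 μg/mL, peroxidase anti-mouse IgG), with absorbance at 414 nm. Unstimulated background was subtracted and results given as % inhibition versus vehicle. IC50 came from linear regression; average of two triplicate assays.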

[19] = The compound was tested for inhibitory activity against intercellular adhesion molecule (ICAM)-1 mediated cell adhesion in Human aortic endothelial cell culture, by using HAEC surface expression assay at 50 micro M
[20] = The compound was tested for inhibitory activity against vascular cell adhesion molecule (VCAM)-1 mediated cell adhesion in Human aortic endothelial cell culture, by using HAEC surface expression assay at 50 micro M

## CC(C)Oc1c(C(N)=O)sc2ccccc12
[1]
  inhibition at 100 µM: 60%

## COc1ccc2ccc(C(N)=O)c(OC(C)C)c2c1
[2]
  inhibition at 50 µM: 86%
[3]
  IC50: 8.6 µM
[4]
  IC50: 5.2 µM
[5]
  inhibition at 50 µM: 81%
[6]
  IC50: 11 µM

## COc1ccc2sc(C(N)=O)c(SCCCCC(=O)O)c2c1
[7]
  inhibition at 100 µM: 37%

## CCNC(=O)c1oc2ccc(OC)cc2c1OC(C)C
[7]
  inhibition at 100 µM: < 4%

## COc1ccc2c(c1)c(OC)c(C(N)=O)[s+]2[O-] (stereo not drawn)
[8]
  inhibition at 100 µM: 40%

## CC(C)Sc1c(C(N)=O)sc2ccc(OCc3ccccc3)cc12
[9]
  inhibition at 33 µM: 24%

## CNC(=O)c1sc2ccc(OC)cc2c1SC(C)C
[9]
  inhibition at 33 µM: 61%

## CC(C)Oc1c(C(N)=O)oc2ccccc12
[1]
  inhibition at 100 µM: 20%

## COc1ccc2c(c1)c(OC(C)C)c(C(N)=O)n2C
[2]
  inhibition at 50 µM: 92%
[3]
  IC50: 9.2 µM
[4]
  IC50: 3.7 µM
[5]
  inhibition at 50 µM: 84%
[6]
  IC50: 10 µM

## CC(C)OC1=C(C(N)=O)S(=O)(=O)c2ccc(O)cc21
[10]
  inhibition at 50 µM: < 4%

## Cc1ccc2sc(C(N)=O)c(OC(C)C)c2c1
[1]
  inhibition at 100 µM: 61%

## COc1ccc2sc(C(N)=O)c(SCC(=O)O)c2c1
[9]
  inhibition at 33 µM: 7%

## COc1ccc2sc(C(=O)NCC(=O)O)c(OC(C)C)c2c1
[1]
  inhibition at 100 µM: < 4%

## CC(C)Oc1c(C(N)=O)sc2ccc(OCc3ccccc3)cc12
[1]
  inhibition at 100 µM: < 4%

## CNC(=O)c1c(OC(C)C)c2cc(OC)ccc2[s+]1[O-] (stereo not drawn)
[11]
  inhibition at 100 µM: 43%

## COc1ccc2sc(C(N)=O)c(Sc3ccccc3)c2c1
[1]
  inhibition at 100 µM: 48%

## COCn1c(C(N)=O)c(OC(C)C)c2cc(OC)ccc21
[6]
  IC50: 34 µM

## CCNC(=O)c1sc2ccc(OC)cc2c1OC(C)C
[12]
  Inhibition: 64%

## COc1ccc2sc(C(N)=O)c(SC(C)C)c2c1
[6]
  IC50: 12 µM

## COc1ccc2c(c1)c(OC(C)C)c(C(=O)NC(C)C)[s+]2[O-] (stereo not drawn)
[11]
  inhibition at 100 µM: 8%

## COc1ccc2sc(C(N)=O)c(OC)c2c1
[1]
  inhibition at 100 µM: 60%

## COc1ccc2sc(C(=O)Nc3cccc(C(=O)O)c3)c(OC(C)C)c2c1
[1]
  inhibition at 100 µM: 28%

## COc1ccc2c(c1)c(Oc1ccccc1)c(C(N)=O)[s+]2[O-] (stereo not drawn)
[13]
  inhibition at 100 µM: 15%

## COc1ccc2ccc(C(=O)Nc3ccccc3)c(OC(C)C)c2c1
[1]
  inhibition at 100 µM: < 4%

## COc1ccc2c(c1)c(OC(C)C)c(C(N)=O)[s+]2[O-] (stereo not drawn)
[14]
  IC50: 4 µM
[3]
  IC50: 6.6 µM
[4]
  IC50: 4 µM
[15]
  IC50: 10 µM
Rattus norvegicus
  ID40: 10.9 mg/kg
[6]
  IC50: 8.7 µM

## COc1cccc2c(OC(C)C)c(C(N)=O)sc12
[2]
  inhibition at 50 µM: 21%
[5]
  inhibition at 50 µM: < 4%
[10]
  inhibition at 50 µM: 35%

## CC(C)Oc1c(C(N)=O)sc2ccc([N+](=O)[O-])cc12
[1]
  inhibition at 100 µM: 40%

## CCNC(=O)c1c(OC(C)C)c2cc(OC)ccc2[s+]1[O-] (stereo not drawn)
[11]
  inhibition at 100 µM: 36%

## CC(C)Oc1c(C(N)=O)sc2ccc(O)cc12
[2]
  inhibition at 50 µM: 91%
[3]
  IC50: 3.3 µM
[4]
  IC50: 3.5 µM
[6]
  IC50: 6.4 µM

## COc1ccc2sc(C(=O)Nc3ccccc3)c(OC(C)C)c2c1
[1]
  inhibition at 100 µM: 12%

## CC(C)Oc1c(C(N)=O)oc2ccc(Cl)cc12
[1]
  inhibition at 100 µM: 52%

## COc1ccc2sc(C(N)=O)c(Oc3ccccc3)c2c1
[1]
  inhibition at 100 µM: 59%

## COc1ccc2c(c1)c(OC(C)C)c(C(=O)Nc1ccccc1)[s+]2[O-] (stereo not drawn)
[7]
  inhibition at 100 µM: < 4%

## COc1ccc2sc(C(=O)Nc3ccccc3C(=O)O)c(OC(C)C)c2c1
[1]
  inhibition at 100 µM: 35%

## COc1ccc2sc(C(=O)NCc3ccccc3)c(OC(C)C)c2c1
[16]
  inhibition at 100 µM: 35%

## COc1ccc2sc(C(N)=O)c(SCCN)c2c1
[9]
  inhibition at 33 µM: 0%

## CC(C)Oc1c(C(N)=O)sc2ccc(N)cc12
[1]
  inhibition at 100 µM: 49%

## COc1ccc2sc(C(=O)Nc3ccc(C(=O)O)cc3)c(OC(C)C)c2c1
[6]
  IC50: 50 µM

## CC(C)Sc1c(C(N)=O)sc2ccccc12
[1]
  inhibition at 100 µM: 34%

## COc1ccc2sc(C(=O)NCCCCC(=O)O)c(OC(C)C)c2c1
[1]
  inhibition at 100 µM: 9%

## CCNC(=O)c1ccc2ccc(OC)cc2c1OC(C)C
[1]
  inhibition at 100 µM: 73%

## CC(C)Oc1c(C(N)=O)sc2ccc(Cl)cc12
[1]
  inhibition at 100 µM: 72%

## COc1ccc2oc(C(N)=O)c(OC(C)C)c2c1
[3]
  IC50: 7.9 µM
[4]
  IC50: 5 µM
[6]
  IC50: 14 µM

## CC(C)Oc1c(C(N)=O)[s+]([O-])c2ccc(O)cc12 (stereo not drawn)
[17]
  IC50: 5 µM
[18]
  IC50: 2.7 µM

## COc1ccc2sc(C(N)=O)c(SC)c2c1
[1]
  inhibition at 100 µM: 81%

## COc1ccc2c(c1)c(OC(C)C)c(C(=O)NCc1ccccc1)[s+]2[O-] (stereo not drawn)
[1]
  inhibition at 100 µM: 15%

## COc1ccc2[nH]c(C(N)=O)c(OC(C)C)c2c1
[2]
  inhibition at 50 µM: 89%
[3]
  IC50: 7.9 µM
[4]
  IC50: 2.5 µM
[5]
  inhibition at 50 µM: 83%
[6]
  IC50: 8 µM

## CC(C)Oc1c(C(N)=O)ccc2ccccc12
[1]
  inhibition at 100 µM: < 4%

## COc1ccc2sc(C(=O)NC(C)C)c(SC(C)C)c2c1
[9]
  inhibition at 33 µM: 22%

## CC(C)Oc1c(C(N)=O)[s+]([O-])c2ccccc12 (stereo not drawn)
[8]
  inhibition at 100 µM: < 4%

## COc1ccc2c(OC(C)C)c(C(N)=O)sc2c1
[1]
  inhibition at 100 µM: 24%

## COc1ccc2sc(C(N)=O)c(OCc3ccccc3)c2c1
[1]
  inhibition at 100 µM: 57%

## CNC(=O)c1sc2ccc(OC)cc2c1OC(C)C
[19]
  Inhibition: 85%
[3]
  IC50: 1.4 µM
[4]
  IC50: 6.6 µM
[20]
  Inhibition: 83%
[6]
  IC50: 15 µM

## COc1ccc2oc(C(=O)Nc3ccccc3)c(OC(C)C)c2c1
[1]
  inhibition at 100 µM: < 4%

Reference: ChEMBL document CHEMBL1128190, “Inhibition of E-selectin-, ICAM-1-, and VCAM-1-mediated cell adhesion by benzo[b]thiophene-, benzofuran-, indole-, and naphthalene-2-carboxamides: identification of PD 144795 as an antiinflammatory agent” (J Med Chem, 1995)
